Assay results as given in ChEMBL document CHEMBL1146489, “Aspochalasins I, J, and K: three new cytotoxic cytochalasans of Aspergillus flavipes from the rhizosphere of Ericameria laricifolia of the Sonoran Desert” (J Nat Prod, 2004).

Tests used:
Format in all cases: functional, cell-based
NCI-H460 = assay: Cytotoxicity against human NCI-H460 cells after 48 hrs by MTT assay; conditions: NCI-H460, 48 h
Summary of the method: (§1)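 Human tumour cells (NCI-H460 lung, MCF-7 breast, SF-268 glioma) exposed to compounds for 48 h in RPMI 1640 with 10% fetal bovine serum; viability read by tetrazolium-based colorimetric MTT assay.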

MCF7 = assay: Cytotoxicity against human MCF7 cells after 48 hrs by MTT assay; conditions: MCF7, 48 h; summary of the method: as §1
SF-268 = assay: Cytotoxicity against human SF268 cells after 48 hrs by MTT assay; conditions: SF-268, 48 h; summary of the method: as §1

Work on `CC1=C[C@@H]2/C=C(\C)CCCC(O)/C=C/C(=O)[C@]23C(=O)N[C@@H](CC(C)C)[C@@H]3[C@@H]1C` (stereo partly drawn) yielded an IC50 (NCI-H460) of 3.5 µM, an IC50 (MCF7) of 5 µM and an IC50 (SF-268) of 9.5 µM.
`CC1=C[C@@H]2/C=C(\C)CC[C@H](O)[C@H](O)/C=C/C(=O)[C@]23C(=O)N[C@@H](CC(C)C)[C@@H]3[C@@H]1C` [ASPOCHALASIN D] gave an IC50 (NCI-H460) of 3.4 µM, an IC50 (MCF7) of 5.3 µM and an IC50 (SF-268) of 5 µM.
For `CO[C@H]1[C@@H](O)CC/C(C)=C/[C@H]2C=C(C)[C@@H](C)[C@H]3[C@H](CC(C)C)NC(=O)[C@]32C(=O)C[C@@H]1O` [ASPOCHALASIN K], the IC50 (NCI-H460) was 14.3 µM, the IC50 (MCF7) was 13.1 µM and the IC50 (SF-268) was 19.9 µM.
Compound `CC1=C[C@@H]2/C=C(\C)CC[C@H](O)[C@H](O)[C@@H](O)CC(=O)[C@]23C(=O)N[C@@H](CC(C)C)[C@@H]3[C@@H]1C` [ASPOCHALASIN E] has an IC50 (NCI-H460) of 31.5 µM, an IC50 (MCF7) of 30.4 µM and an IC50 (SF-268) of 52.6 µM.
With `CC(=O)O[C@H]1C(=O)[C@@]2(C)[C@H]([C@H](OC(=O)c3ccccc3)[C@]3(O)C[C@H](OC(=O)[C@H](O)[C@@H](NC(=O)c4ccccc4)c4ccccc4)C(C)=C1C3(C)C)[C@]1(OC(C)=O)CO[C@@H]1C[C@@H]2O` [PACLITAXEL] the IC50 (NCI-H460) was 0.0095 µM and the IC50 (SF-268) was 0.0217 µM.
For `CC1=C[C@@H]2/C=C(\C)CCC[C@H](O)/C=C/C(=O)O[C@]23C(=O)N[C@@H](CC(C)C)[C@@H]3[C@@H]1C` [ASPOCHALASIN J], the IC50 (NCI-H460) was 55.2 µM, the IC50 (MCF7) was 14.9 µM and the IC50 (SF-268) was 13.4 µM.
For `CC1=C[C@@H]2/C=C(\C)CC[C@H](O)[C@H](O)/C=C/C(=O)O[C@]23C(=O)N[C@@H](CC(C)C)[C@@H]3[C@@H]1C` [ASPOCHALASIN I], the IC50 (NCI-H460) was 22.1 µM, the IC50 (MCF7) was 33.4 µM and the IC50 (SF-268) was 19.9 µM.
With `CC1=C[C@@H]2/C=C(\C)CC[C@H](O)[C@@H](O)/C=C/C(=O)[C@]23C(=O)N[C@@H](CC(C)C)[C@@H]3[C@@H]1C` [ASPOCHALASIN C] the IC50 (NCI-H460) was 5 µM, the IC50 (MCF7) was 7.7 µM and the IC50 (SF-268) was 3.9 µM.
